{
  "source": "ChEMBL document CHEMBL4325909",
  "about": "“Synthesis and evaluation of chalcone analogues containing a 4-oxoquinazolin-2-yl group as potential anti-tumor agents” (Eur J Med Chem, 2019)",
  "key": {"MCF-10A [1]": {"test_system": "MCF-10A", "assay": "Induction of apoptosis in human MCF10A cells assessed as necrotic cells at 1 uM after 12 hrs by annexin V-FITC/propidium iodide staining-based flow cytometry method (reference value: 0.57%)", "type": "cell-based", "procedure,_shortened": "(§1)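 Cells were stained with Annexin V-FITC/PI and gated by flow cytometry into live, early apoptotic, late apoptotic and necrotic quadrants. Apoptotic fraction is early plus late, mean ± SD of three independent experiments.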"}, "HCT-116 [2]": {"test_system": "HCT-116", "assay": "Induction of apoptosis in human HCT116 cells at 1 uM after 12 hrs by acridine orange/ethidium bromide staining-based fluorescence microscopic analysis", "type": "functional, cell-based"}, "[3]": {"assay": "Induction of apoptosis in human MCF10A cells assessed as viable cells at 1 uM after 12 hrs by annexin V-FITC/propidium iodide staining-based flow cytometry method (reference value: 95.4%)", "type": "cell-based, MCF-10A", "details": "read-out: Activity", "procedure,_shortened": "as §1"}, "HCT-116 [4]": {"test_system": "HCT-116", "assay": "Induction of apoptosis in human HCT116 cells assessed as early apoptotic cells at 1 uM after 12 hrs by annexin V-FITC/propidium iodide staining-based flow cytometry method (reference value: 3.8%)", "type": "functional"}, "HCT-116 [5]": {"test_system": "HCT-116", "assay": "Induction of apoptosis in human HCT116 cells assessed as late apoptotic cells at 1 uM after 12 hrs by annexin V-FITC/propidium iodide staining-based flow cytometry method (reference value: 5.4%)", "type": "functional"}, "HCT-116 [6]": {"test_system": "HCT-116", "assay": "Induction of apoptosis in human HCT116 cells after 12 hrs by annexin V-FITC/propidium iodide staining-based flow cytometry method", "type": "functional, cell-based"}, "HCT-116 [7]": {"test_system": "HCT-116", "assay": "Induction of apoptosis in human HCT116 cells assessed as viable cells at 1 uM after 12 hrs by annexin V-FITC/propidium iodide staining-based flow cytometry method (reference value: 86.0%)", "type": "functional", "details": "HCT-116, 12 h, read-out: Activity"}, "MCF-10A [8]": {"test_system": "MCF-10A", "assay": "Induction of apoptosis in human MCF10A cells assessed as early apoptotic cells at 1 uM after 12 hrs by annexin V-FITC/propidium iodide staining-based flow cytometry method (reference value: 0.20%)", "type": "cell-based", "procedure,_shortened": "as §1"}, "MCF-10A [9]": {"test_system": "MCF-10A", "assay": "Induction of apoptosis in human MCF10A cells after 12 hrs by annexin V-FITC/propidium iodide staining-based flow cytometry method", "type": "cell-based", "procedure,_shortened": "as §1"}, "HCT-116 [10]": {"test_system": "HCT-116", "assay": "Induction of mitochondrial membrane depolarization in human HCT116 cells at 1 uM after 12 hrs by JC-1 staining based fluorescence microscopic analysis", "type": "functional, cell-based"}, "HCT-116 [11]": {"test_system": "HCT-116", "assay": "Induction of apoptosis in human HCT116 cells assessed as necrotic cells at 1 uM after 12 hrs by annexin V-FITC/propidium iodide staining-based flow cytometry method (reference value: 4.8%)", "type": "functional"}, "HCT-116 [12]": {"test_system": "HCT-116", "assay": "Induction of reactive oxygen species generation in human HCT116 cells assessed as increase in mitochondrial superoxide generation at 1 uM after 12 hrs by MitoSOX red dye-based fluorescence microscopic analysis", "type": "functional, cell-based"}},
  "note": "Calls of active or inactive are those of the source. No cut-off for these calls is given here.",
  "data": [
    {"compound": "CN[C@@H]1C[C@H]2O[C@@](C)([C@@H]1OC)n1c3ccccc3c3c4c(c5c6ccccc6n2c5c31)C(=O)NC4", "note": "[STAUROSPORINE]", "values": [
      {"measurement": "Activity", "setting": "MCF-10A [1]", "result": 1.22, "unit": "%"},
      {"measurement": "Activity", "setting": "HCT-116 [2]", "result": "Active"},
      {"measurement": "viability at 12 h, 1 µM", "setting": "[3]", "result": 85.6, "unit": "%"},
      {"measurement": "Activity", "setting": "HCT-116 [4]", "result": 25.6, "unit": "%"},
      {"measurement": "Activity", "setting": "HCT-116 [5]", "result": 8.4, "unit": "%"},
      {"measurement": "Activity", "setting": "HCT-116 [6]", "result": "Dose-dependent effect"},
      {"measurement": "viability at 1 µM", "setting": "HCT-116 [7]", "result": 63.1, "unit": "%"},
      {"measurement": "Activity", "setting": "MCF-10A [8]", "result": 2.18, "unit": "%"},
      {"measurement": "Activity", "setting": "MCF-10A [9]", "result": "Dose-dependent effect"},
      {"measurement": "Activity", "setting": "HCT-116 [10]", "result": "Active"},
      {"measurement": "Activity", "setting": "HCT-116 [11]", "result": 3, "unit": "%"},
      {"measurement": "Activity", "setting": "HCT-116 [12]", "result": "Active"}
    ]}
  ]
}
